Reference: ChEMBL document CHEMBL4316593 (Eur J Med Chem, 2019)

Assays:
U-87 MG [1] = assay: Induction of DNA damage in human U87 cells assessed as change in SFN gene expression at cytotoxic IC50 measured after 48 hrs […] relative to control; type: functional, U-87MG ATCC
Outline: (§1)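 U87 cells grown in MEM with 10% FBS at 37°C, 5% CO2. Cells exposed to IC50 of test compound for 48 hrs, alongside untreated and cisplatin controls, each condition in triplicate. RNA isolated and profiled; differential expression called with DESeq2 (q-value < 0.05, fold change > 1.5), fold change versus untreated.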

[2] = Inhibition of RTK/PI3K/AKT/mTOR signaling in human U87 cells assessed as down regulation of CCDC186 gene expression at cytotoxic IC50 measured after 48 hrs relative to control; type: cell-based; conditions: U-87MG ATCC; outline: as §1
[3] = Inhibition of RTK/PI3K/AKT/mTOR signaling in human U87 cells assessed as up regulation of ADP ribosylation factor like GTPase 6 interacting protein 5 gene expression at cytotoxic IC50 measured after 48 hrs relative to control; type: cell-based; conditions: U-87MG ATCC
Outline: (§2)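 Cells were exposed for 48hrs at 37°C in humidified 5% CO₂ to the compound at its previously determined IC₅₀, with Cisplatin at its IC₅₀ and an untreated negative control alongside. Each condition was run in triplicate. RNA was isolated from all samples by the same protocol. Genes were called differentially expressed by DESeq2 at q-value < 0.05 and fold change > 1.5.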

[4] = Inhibition of RTK/PI3K/AKT/mTOR signaling in human U87 cells assessed as up regulation of single Ig and TIR domain containing gene expression at cytotoxic IC50 measured after 48 hrs relative to control; type: cell-based; conditions: U-87MG ATCC
[5] = Inhibition of RTK/PI3K/AKT/mTOR signaling in human U87 cells assessed as down regulation of CHST3 gene expression at cytotoxic IC50 measured after 48 hrs relative to control; type: cell-based; conditions: U-87MG ATCC; outline: as §1
[6] = Inhibition of RTK/PI3K/AKT/mTOR signaling in human U87 cells assessed as down regulation of GPATCH11 gene expression at cytotoxic IC50 measured after 48 hrs relative to control; type: cell-based; conditions: U-87MG ATCC; outline: as §1
U-87 MG [7] = assay: Cell cycle arrest in human U87 cells assessed as change in YWHAG gene expression at cytotoxic IC50 measured after 48 hrs […] relative to control; type: functional, U-87MG ATCC
Outline: (§3)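 U87 expression profiling. Cells incubated 48hrs at 37°C, 5% CO₂ with the IC₅₀ concentration, alongside a cisplatin and an untreated control, in triplicate. RNA was isolated by one common protocol and profiled. DEGs were called with DESeq2 (q < 0.05, fold change > 1.5) and expressed as fold change versus untreated.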

[8] = Inhibition of RTK/PI3K/AKT/mTOR signaling in human U87 cells assessed as up regulation of NFATC4 gene expression at cytotoxic IC50 measured after 48 hrs relative to control; type: cell-based; conditions: U-87MG ATCC; outline: as §2
U-87 MG [9] = assay: Cell cycle arrest in human U87 cells assessed as change in GADD45A gene expression at cytotoxic IC50 measured after 48 hrs […] relative to control; type: functional, U-87MG ATCC; outline: as §3
U-87 MG [10] = assay: Cell cycle arrest in human U87 cells assessed as accumulation at G1 phase at cytotoxic IC50 measured after 48 hrs by propidium iodide staining based fluorescence cell imaging analysis (reference value: 39.7%); type: functional, U-87MG ATCC
Outline: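 Cell cycle by PI staining. Cells seeded at 1×10^6 and grown overnight at 37°C, 5% CO₂, then exposed for 48hrs at their IC₅₀ concentration, with DMSO and cisplatin controls. Cells were trypsinized, washed in cold PBS and fixed in 70% ethanol at 4°C for 30 min. They were stained with PI in Triton X-100/RNase for 15 min at 37°C and imaged by fluorescence microscopy. Reported as mean ± S.E.M of triplicates.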

[11] = Inhibition of RTK/PI3K/AKT/mTOR signaling in human U87 cells assessed as up regulation of SLC45A3 gene expression at cytotoxic IC50 measured after 48 hrs relative to control; type: cell-based; conditions: U-87MG ATCC
U-87 MG [12] = assay: Cell cycle arrest in human U87 cells assessed as change in ESPL1 gene expression at cytotoxic IC50 measured after 48 hrs […] relative to control; type: functional, U-87MG ATCC; outline: as §3
U-87 MG [13] = assay: Cell cycle arrest in human U87 cells assessed as change in CDK4 gene expression at cytotoxic IC50 measured after 48 hrs […] relative to control; type: functional, U-87MG ATCC; outline: as §3
[14] = Inhibition of RTK/PI3K/AKT/mTOR signaling in human U87 cells assessed as down regulation of NAAA gene expression at cytotoxic IC50 measured after 48 hrs relative to control; type: cell-based; conditions: U-87MG ATCC; outline: as §2
[15] = Inhibition of RTK/PI3K/AKT/mTOR signaling in human U87 cells assessed as up regulation of UPK1A-AS1 gene expression at cytotoxic IC50 measured after 48 hrs relative to control; type: cell-based; conditions: U-87MG ATCC
[16] = Inhibition of RTK/PI3K/AKT/mTOR signaling in human U87 cells assessed as down regulation of DTL gene expression at cytotoxic IC50 measured after 48 hrs relative to control; type: cell-based; conditions: U-87MG ATCC; outline: as §1
[17] = Inhibition of RTK/PI3K/AKT/mTOR signaling in human U87 cells assessed as up regulation of lemur tyrosine kinase 3 gene expression at cytotoxic IC50 measured after 48 hrs relative to control; type: cell-based; conditions: U-87MG ATCC
U-87 MG [18] = assay: Cytotoxicity against human U87 cells assessed as reduction in cell proliferation up to 200 uM by trypan blue dye-based cell counting analysis; type: functional; conditions: U-87MG ATCC, TDE = time-dependent effect
Outline: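 U87 cells grown 24hrs, then treated for 5hrs with 0-200 μM. Viability by trypan blue exclusion; mean ± S.E.M, n = 4 per group, one-way ANOVA.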

U-87 MG [19] = assay: Induction of DNA damage in human U87 cells assessed as change in PCNA gene expression at cytotoxic IC50 measured after 48 hrs […] relative to control; type: functional, U-87MG ATCC; outline: as §3
[20] = Inhibition of RTK/PI3K/AKT/mTOR signaling in human U87 cells assessed as down regulation of RFC4 gene expression at cytotoxic IC50 measured after 48 hrs relative to control; type: cell-based; conditions: U-87MG ATCC; outline: as §2
U-87 MG [21] = assay: Induction of DNA damage in human U87 cells assessed as change in CDKN1A gene expression at cytotoxic IC50 measured after 48 hrs […] relative to control; type: functional, U-87MG ATCC; outline: as §3
[22] = Inhibition of RTK/PI3K/AKT/mTOR signaling in human U87 cells assessed as up regulation of KCMF1 gene expression at cytotoxic IC50 measured after 48 hrs relative to control; type: cell-based; conditions: U-87MG ATCC; outline: as §2
[23] = Inhibition of RTK/PI3K/AKT/mTOR signaling in human U87 cells assessed as up regulation of macrophage stimulating 1 receptor gene expression at cytotoxic IC50 measured after 48 hrs relative to control; type: cell-based
[24] = Inhibition of RTK/PI3K/AKT/mTOR signaling in human U87 cells assessed as up regulation of retinoic acid receptor alpha gene expression at cytotoxic IC50 measured after 48 hrs relative to control; type: cell-based; conditions: U-87MG ATCC
[25] = Inhibition of RTK/PI3K/AKT/mTOR signaling in human U87 cells assessed as up regulation of KDM5B gene expression at cytotoxic IC50 measured after 48 hrs relative to control; type: cell-based; conditions: U-87MG ATCC; outline: as §2
U-87 MG [26] = assay: Cell cycle arrest in human U87 cells assessed as change in CREBBP gene expression at cytotoxic IC50 measured after 48 hrs […] relative to control; type: functional, U-87MG ATCC; outline: as §3

Structure (SMILES): CC(=O)C(=NNc1ccccc1C#N)C(C)=O
- fold change (FC) (U-87 MG [1]): 1.949
- log2FC [2]: -0.865
- log2FC [3]: 0.661
- log2FC [4]: 0.676
- log2FC [5]: -1.06
- log2FC [6]: -1.69
- fold change (FC) (U-87 MG [7]): -0.7503
- log2FC [8]: 2.89
- fold change (FC) (U-87 MG [9]): -0.9679
- Activity (U-87 MG [10]): 47.7%
- log2FC [11]: 1.61
- fold change (FC) (U-87 MG [12]): 2.307
- fold change (FC) (U-87 MG [13]): 1.499
- log2FC [14]: -1.57
- log2FC [15]: 2.69
- log2FC [16]: -1.56
- log2FC [17]: 0.868
- Activity (U-87 MG [18]): Tde
- fold change (FC) (U-87 MG [19]): 1.668
- log2FC [20]: -1
- fold change (FC) (U-87 MG [21]): 1.296
- log2FC [22]: 0.499
- log2FC [23]: 0.723
- log2FC [24]: 1.04
- log2FC [25]: 0.553
- fold change (FC) (U-87 MG [26]): -1.086
